SMILES strings stand for the structures.

The target in the assay is MAP kinase-interacting serine/threonine-protein kinase 1 (Homo sapiens, UniProt Q9BUB5). As to the kind of experiment: Inhibition of human MNK1 using CREBtide substrate by gamma-[32P]-ATP competitive inhibition assay. The method, boiled down: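 Run as the Eurofins KinaseProfiler radiometric assay, competitive with γ-[32P]-ATP. IC50 taken as the mean of independent experiments; the footnote gives two.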
Sequence of MAP kinase-interacting serine/threonine-protein kinase 1 (Q9BUB5 whole entry): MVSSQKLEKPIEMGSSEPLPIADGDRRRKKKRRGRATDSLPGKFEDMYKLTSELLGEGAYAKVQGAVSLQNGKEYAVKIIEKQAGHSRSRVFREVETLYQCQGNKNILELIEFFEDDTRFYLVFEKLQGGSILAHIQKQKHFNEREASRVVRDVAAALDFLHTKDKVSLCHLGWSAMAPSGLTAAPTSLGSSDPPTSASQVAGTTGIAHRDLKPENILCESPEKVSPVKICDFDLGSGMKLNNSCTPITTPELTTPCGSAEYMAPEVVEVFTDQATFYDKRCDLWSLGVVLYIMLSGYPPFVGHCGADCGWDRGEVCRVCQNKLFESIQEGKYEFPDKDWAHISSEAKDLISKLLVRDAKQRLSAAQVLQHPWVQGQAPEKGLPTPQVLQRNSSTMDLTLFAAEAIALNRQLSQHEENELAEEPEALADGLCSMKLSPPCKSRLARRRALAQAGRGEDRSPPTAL

`Brc1ccc(Nc2ncnc3sc4c(c23)CCN(Cc2ccccc2)C4)cc1` came in with an IC50 of 1690 nM. `O=S(=O)(c1cccs1)N1CCc2c(sc3ncnc(Nc4cccc(F)c4)c23)C1` returned an IC50 of 1500 nM. Under `COc1ccc(S(=O)(=O)N2CCc3c(sc4ncnc(Nc5cccc(OC)c5)c34)C2)cc1` stands 2140 nM; under `O=S(=O)(c1cccs1)N1CCc2c(sc3ncnc(Nc4ccc(Cl)cc4)c23)C1`, 1630 nM; under `Fc1cccc(Nc2ncnc3sc4c(c23)CCN(Cc2ccccc2)C4)c1`, 2080 nM.

`CC(C)(C)OC(=O)N1CCc2c(sc3ncnc(Nc4ccc(F)cc4F)c23)C1` gave an IC50 of 1620 nM. Under `COc1cccc(Nc2ncnc3sc4c(c23)CCN(C)C4)c1` stands 2290 nM; under `CC(C)(C)OC(=O)N1CCc2c(sc3ncnc(Nc4ccc(Cl)cc4)c23)C1`, 2240 nM; under `COc1cc(F)ccc1Nc1ncnc2sc3c(c12)CCN(C(=O)OC(C)(C)C)C3`, 1340 nM.

Take `O=S(=O)(c1ccc(F)cc1F)N1CCc2c(sc3ncnc(Nc4ccc(F)cc4F)c23)C1`: the IC50 stood at 1100 nM. In the case of `O=[N+]([O-])c1ccccc1S(=O)(=O)N1CCc2c(sc3ncnc(Nc4ccc(Br)cc4)c23)C1`, the IC50 was 1250 nM.

`COc1cccc(Nc2ncnc3sc4c(c23)CCCC4)c1` yielded an IC50 of 1700 nM.

On to `O=S(=O)(c1ccc(F)cc1F)N1CCc2c(sc3ncnc(Nc4cccc(Cl)c4)c23)C1`, for which the IC50 was found to be 1740 nM. In turn, `CC(C)(C)OC(=O)N1CCc2c(sc3ncnc(Nc4ccc(Cl)cc4F)c23)C1` yielded an IC50 of 2160 nM. Under `O=[N+]([O-])c1ccccc1S(=O)(=O)N1CCc2c(sc3ncnc(Nc4ccc(F)cc4F)c23)C1` stands 1080 nM; under `Cc1cccc(Nc2ncnc3sc4c(c23)CCCC4)c1`, 1790 nM; under `CN1CCc2c(sc3ncnc(Nc4ccc(F)cc4F)c23)C1`, 1090 nM. The value for `COc1cccc(Nc2ncnc3sc4c(c23)CCN(Cc2ccccc2)C4)c1` was 1920 nM; that for `O=[N+]([O-])c1ccccc1S(=O)(=O)N1CCc2c(sc3ncnc(Nc4cccc(Cl)c4)c23)C1` was 1640 nM; that for `Cc1ccc(Nc2ncnc3sc4c(c23)CCN(C(=O)OC(C)(C)C)C4)c(Br)c1` was 1700 nM. The value for `COc1cc(F)ccc1Nc1ncnc2sc3c(c12)CCN(Cc1ccccc1)C3` was 1000 nM. As to `Clc1ccc(Nc2ncnc3sc4c(c23)CCCC4)cc1`, the IC50 came out at 1620 nM. Molecule `Clc1ccc(Nc2ncnc3sc4c(c23)CCN(Cc2ccccc2)C4)cc1` registered an IC50 of 1540 nM. Take `CN1CCc2c(sc3ncnc(Nc4ccc(Br)cc4)c23)C1`: the IC50 stood at 1690 nM. The value for `COc1cccc(Nc2ncnc3sc4c(c23)CCN(S(=O)(=O)c2cccs2)C4)c1` was 2350 nM; that for `Cc1ccc(Nc2ncnc3sc4c(c23)CCN(S(=O)(=O)c2cccs2)C4)c(Br)c1` was 1560 nM. Under `CC(C)(C)OC(=O)N1CCc2c(sc3ncnc(Nc4cccc(Cl)c4)c23)C1` stands 2170 nM. Under `COc1cc(F)ccc1Nc1ncnc2sc3c(c12)CCN(C)C3` stands 930 nM.

Turning to `CC(C)(C)OC(=O)N1CCc2c(sc3ncnc(Nc4cccc(F)c4)c23)C1`, the IC50 stood at 2190 nM. Under `COc1ccc(S(=O)(=O)N2CCc3c(sc4ncnc(Nc5ccc(C)cc5Br)c34)C2)cc1` stands 1890 nM; under `O=[N+]([O-])c1ccccc1S(=O)(=O)N1CCc2c(sc3ncnc(Nc4ccc(Cl)cc4F)c23)C1`, 1260 nM; under `Cc1ccc(Nc2ncnc3sc4c(c23)CCN(Cc2ccccc2)C4)c(Br)c1`, 1570 nM. The value for `O=[N+]([O-])c1ccccc1S(=O)(=O)N1CCc2c(sc3ncnc(Nc4cccc(F)c4)c23)C1` was 1990 nM; that for `Cc1ccc(Nc2ncnc3sc4c(c23)CCN(S(=O)(=O)c2ccc(F)cc2F)C4)c(Br)c1` was 1680 nM; that for `Cc1cccc(Nc2ncnc3sc4c(c23)CCN(Cc2ccccc2)C4)c1` was 2110 nM. The value for `Cc1ccc(Nc2ncnc3sc4c(c23)CCN(C)C4)c(Br)c1` was 1650 nM.

Usually IC50 stands for the point on the concentration scale where inhibition reaches its midpoint.

For the origin of these results see ChEMBL document CHEMBL4340542, “Design, synthesis and biological evaluation of 4-aniline-thieno[2,3-d]pyrimidine derivatives as MNK1 inhibitors against renal cell carcinoma and nasopharyngeal carcinoma” (Bioorg Med Chem, 2019).
